In ChEMBL document CHEMBL1165965, “Synthesis and structure-activity relationships of 1,2,3,4-tetrahydropyrido[2,3-b]pyrazines as potent and selective inhibitors of the anaplastic lymphoma kinase” (Bioorg Med Chem, 2010):

What was measured:
[1] = biological target: Insulin-like growth factor 1 receptor (Homo sapiens) (UniProt P08069); assay: Inhibition of IGF1R at 1 uM
In short: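 Single-concentration screen on the Ambit KINOMEscan platform, run against a panel of 250–400 kinases. Per-kinase inhibition was also summarized as S(90), the fraction of kinases inhibited by more than 90%.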

[2] = biological target: T1, Dual specificity tyrosine-phosphorylation-regulated kinase 2 (Homo sapiens) (UniProt Q92630); assay: Inhibition of DYRK2 at 1 uM
T1 sequence (whole entry): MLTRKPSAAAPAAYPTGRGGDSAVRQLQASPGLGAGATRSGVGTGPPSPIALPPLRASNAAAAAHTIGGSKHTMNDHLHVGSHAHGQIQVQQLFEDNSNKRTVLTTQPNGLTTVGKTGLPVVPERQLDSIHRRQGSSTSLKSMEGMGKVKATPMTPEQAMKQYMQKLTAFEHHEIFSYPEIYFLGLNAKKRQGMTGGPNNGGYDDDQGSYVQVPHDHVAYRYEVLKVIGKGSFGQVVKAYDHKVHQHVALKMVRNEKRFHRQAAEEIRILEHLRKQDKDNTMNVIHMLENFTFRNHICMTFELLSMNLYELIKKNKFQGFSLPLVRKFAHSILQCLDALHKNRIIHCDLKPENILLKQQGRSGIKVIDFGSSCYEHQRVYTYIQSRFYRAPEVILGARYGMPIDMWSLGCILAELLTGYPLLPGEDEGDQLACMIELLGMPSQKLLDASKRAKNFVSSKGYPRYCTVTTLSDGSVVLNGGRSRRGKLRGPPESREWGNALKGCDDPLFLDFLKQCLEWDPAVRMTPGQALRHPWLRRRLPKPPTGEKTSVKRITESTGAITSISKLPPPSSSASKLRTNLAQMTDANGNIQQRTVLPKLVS

[3] = biological target: Tyrosine-protein kinase Srms (Homo sapiens) (UniProt Q9H3Y6); assay: Inhibition of SRMS at 1 uM
[4] = biological target: Serine/threonine-protein kinase SIK3 (Homo sapiens) (UniProt Q9Y2K2); assay: Inhibition of QSK at 1 uM
[5] = biological target: Tyrosine-protein kinase Blk (Homo sapiens) (UniProt P51451); assay: Inhibition of BLK at 1 uM
In short: (§1)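 Ambit KINOMEscan screen at a single concentration across a 250–400 kinase panel, recorded as percent inhibition. Selectivity was expressed as S(90), the fraction of kinases inhibited >90%.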

[6] = biological target: Proto-oncogene tyrosine-protein kinase receptor Ret (Homo sapiens) (UniProt P07949); assay: Inhibition of RET at 1 uM
[7] = biological target: Homeodomain-interacting protein kinase 3 (Homo sapiens) (UniProt Q9H422); assay: Inhibition of HIPK3 at 1 uM
[8] = biological target: T2, Homeodomain-interacting protein kinase 4 (Homo sapiens) (UniProt Q8NE63); assay: Inhibition of HIPK4 at 1 uM
T2 sequence (whole entry): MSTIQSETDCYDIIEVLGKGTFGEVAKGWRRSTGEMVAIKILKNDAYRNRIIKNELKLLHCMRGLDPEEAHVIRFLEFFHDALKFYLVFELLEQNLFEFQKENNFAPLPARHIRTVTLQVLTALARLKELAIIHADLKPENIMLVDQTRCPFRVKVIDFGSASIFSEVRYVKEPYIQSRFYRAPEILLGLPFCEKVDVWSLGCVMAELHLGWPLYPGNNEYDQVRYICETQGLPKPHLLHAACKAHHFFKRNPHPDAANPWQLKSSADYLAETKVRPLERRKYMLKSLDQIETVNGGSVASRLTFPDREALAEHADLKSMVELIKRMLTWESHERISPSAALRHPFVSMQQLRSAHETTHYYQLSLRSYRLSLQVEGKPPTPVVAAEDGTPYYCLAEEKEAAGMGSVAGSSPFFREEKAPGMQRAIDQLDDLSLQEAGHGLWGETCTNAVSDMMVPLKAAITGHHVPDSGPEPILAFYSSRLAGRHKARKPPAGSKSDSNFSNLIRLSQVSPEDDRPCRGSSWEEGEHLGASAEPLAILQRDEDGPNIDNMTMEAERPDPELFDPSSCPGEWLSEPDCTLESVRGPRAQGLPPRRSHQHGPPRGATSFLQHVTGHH

[9] = biological target: Serine/threonine-protein kinase pim-2 (Homo sapiens) (UniProt Q9P1W9); assay: Inhibition of PIM2 at 1 uM
[10] = system: Hepatocyte growth factor receptor (Homo sapiens), P08581 [Y1235D]; assay: Inhibition of MET Y1235D mutant at 1 uM
[11] = biological target: Serine/threonine-protein kinase MARK2 (Homo sapiens) (UniProt Q7KZI7); assay: Inhibition of MARK2 at 1 uM
In short: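 Kinase-panel screen using KINOMEscan technology, with 250–400 kinases per panel. Each compound was tested at a single concentration, and inhibition of each kinase was recorded. Selectivity was summarised as S(90), the fraction of kinases inhibited by more than 90%.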

[12] = biological target: Activin receptor type-2B (Homo sapiens) (UniProt Q13705); assay: Inhibition of ACVR2B at 1 uM; in short: as §1
[13] = biological target: T3, Serine/threonine-protein kinase PLK4 (Homo sapiens) (UniProt O00444); assay: Inhibition of PLK4 at 1 uM
T3 sequence (whole entry): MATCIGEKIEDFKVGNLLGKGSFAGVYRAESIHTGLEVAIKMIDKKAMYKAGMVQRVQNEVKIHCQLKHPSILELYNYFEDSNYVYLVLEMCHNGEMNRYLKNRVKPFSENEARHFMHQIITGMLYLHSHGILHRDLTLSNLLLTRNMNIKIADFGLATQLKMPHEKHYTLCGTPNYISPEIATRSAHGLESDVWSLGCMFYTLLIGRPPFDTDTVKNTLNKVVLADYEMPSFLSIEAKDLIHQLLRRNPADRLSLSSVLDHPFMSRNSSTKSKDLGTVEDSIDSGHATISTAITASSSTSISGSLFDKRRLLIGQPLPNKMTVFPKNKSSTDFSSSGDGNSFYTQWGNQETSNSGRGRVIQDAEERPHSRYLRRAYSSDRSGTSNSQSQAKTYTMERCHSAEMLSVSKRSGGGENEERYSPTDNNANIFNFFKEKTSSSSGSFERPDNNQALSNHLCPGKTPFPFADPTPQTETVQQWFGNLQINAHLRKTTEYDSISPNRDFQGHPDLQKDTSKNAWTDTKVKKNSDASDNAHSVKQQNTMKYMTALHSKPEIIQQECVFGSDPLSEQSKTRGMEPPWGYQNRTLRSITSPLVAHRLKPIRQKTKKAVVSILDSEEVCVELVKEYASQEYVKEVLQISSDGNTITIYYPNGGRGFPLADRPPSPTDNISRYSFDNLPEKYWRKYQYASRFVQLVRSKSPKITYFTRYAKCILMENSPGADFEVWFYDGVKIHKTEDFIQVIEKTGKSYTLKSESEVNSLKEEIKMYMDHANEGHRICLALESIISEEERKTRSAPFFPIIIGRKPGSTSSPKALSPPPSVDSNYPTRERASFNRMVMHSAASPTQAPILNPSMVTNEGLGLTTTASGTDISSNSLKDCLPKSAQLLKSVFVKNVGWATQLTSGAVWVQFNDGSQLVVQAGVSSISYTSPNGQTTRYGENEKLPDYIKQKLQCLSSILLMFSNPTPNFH

Sequence of Serine/threonine-protein kinase MARK2 (Homo sapiens) (Q7KZI7 whole entry): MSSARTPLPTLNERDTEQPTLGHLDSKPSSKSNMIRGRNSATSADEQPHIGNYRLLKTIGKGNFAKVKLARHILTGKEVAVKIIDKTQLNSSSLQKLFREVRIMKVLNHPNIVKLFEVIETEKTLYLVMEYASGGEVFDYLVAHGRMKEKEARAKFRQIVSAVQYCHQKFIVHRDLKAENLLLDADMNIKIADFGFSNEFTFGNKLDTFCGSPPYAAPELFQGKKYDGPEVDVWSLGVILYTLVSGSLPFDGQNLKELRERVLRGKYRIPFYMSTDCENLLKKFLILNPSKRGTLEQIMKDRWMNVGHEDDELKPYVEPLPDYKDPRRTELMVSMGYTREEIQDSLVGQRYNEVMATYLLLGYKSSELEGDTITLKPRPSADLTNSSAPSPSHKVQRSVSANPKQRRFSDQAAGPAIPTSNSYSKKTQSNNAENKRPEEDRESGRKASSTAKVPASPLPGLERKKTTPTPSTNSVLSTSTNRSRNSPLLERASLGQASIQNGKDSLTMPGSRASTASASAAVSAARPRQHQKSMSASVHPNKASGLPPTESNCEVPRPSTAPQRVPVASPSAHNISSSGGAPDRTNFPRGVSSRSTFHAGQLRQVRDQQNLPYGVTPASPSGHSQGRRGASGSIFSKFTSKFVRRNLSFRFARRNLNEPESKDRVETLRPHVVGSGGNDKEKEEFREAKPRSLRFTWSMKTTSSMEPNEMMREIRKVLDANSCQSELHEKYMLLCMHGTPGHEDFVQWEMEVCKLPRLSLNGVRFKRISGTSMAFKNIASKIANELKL
Sequence of Tyrosine-protein kinase Blk (Homo sapiens) (P51451 2-505 limits assumed): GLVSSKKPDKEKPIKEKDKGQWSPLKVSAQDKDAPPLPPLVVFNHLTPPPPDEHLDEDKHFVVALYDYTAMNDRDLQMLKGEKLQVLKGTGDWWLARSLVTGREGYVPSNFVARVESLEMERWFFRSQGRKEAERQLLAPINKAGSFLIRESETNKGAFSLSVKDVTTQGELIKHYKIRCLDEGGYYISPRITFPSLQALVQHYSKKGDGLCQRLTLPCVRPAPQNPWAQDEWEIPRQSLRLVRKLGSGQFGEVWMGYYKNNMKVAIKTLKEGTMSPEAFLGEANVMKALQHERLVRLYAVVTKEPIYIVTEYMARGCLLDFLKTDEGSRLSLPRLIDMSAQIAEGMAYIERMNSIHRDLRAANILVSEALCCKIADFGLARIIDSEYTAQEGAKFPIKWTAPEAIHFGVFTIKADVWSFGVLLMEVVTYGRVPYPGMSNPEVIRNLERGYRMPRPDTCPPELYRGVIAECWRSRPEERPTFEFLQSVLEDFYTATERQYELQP
Sequence of Proto-oncogene tyrosine-protein kinase receptor Ret (Homo sapiens) (P07949 whole entry): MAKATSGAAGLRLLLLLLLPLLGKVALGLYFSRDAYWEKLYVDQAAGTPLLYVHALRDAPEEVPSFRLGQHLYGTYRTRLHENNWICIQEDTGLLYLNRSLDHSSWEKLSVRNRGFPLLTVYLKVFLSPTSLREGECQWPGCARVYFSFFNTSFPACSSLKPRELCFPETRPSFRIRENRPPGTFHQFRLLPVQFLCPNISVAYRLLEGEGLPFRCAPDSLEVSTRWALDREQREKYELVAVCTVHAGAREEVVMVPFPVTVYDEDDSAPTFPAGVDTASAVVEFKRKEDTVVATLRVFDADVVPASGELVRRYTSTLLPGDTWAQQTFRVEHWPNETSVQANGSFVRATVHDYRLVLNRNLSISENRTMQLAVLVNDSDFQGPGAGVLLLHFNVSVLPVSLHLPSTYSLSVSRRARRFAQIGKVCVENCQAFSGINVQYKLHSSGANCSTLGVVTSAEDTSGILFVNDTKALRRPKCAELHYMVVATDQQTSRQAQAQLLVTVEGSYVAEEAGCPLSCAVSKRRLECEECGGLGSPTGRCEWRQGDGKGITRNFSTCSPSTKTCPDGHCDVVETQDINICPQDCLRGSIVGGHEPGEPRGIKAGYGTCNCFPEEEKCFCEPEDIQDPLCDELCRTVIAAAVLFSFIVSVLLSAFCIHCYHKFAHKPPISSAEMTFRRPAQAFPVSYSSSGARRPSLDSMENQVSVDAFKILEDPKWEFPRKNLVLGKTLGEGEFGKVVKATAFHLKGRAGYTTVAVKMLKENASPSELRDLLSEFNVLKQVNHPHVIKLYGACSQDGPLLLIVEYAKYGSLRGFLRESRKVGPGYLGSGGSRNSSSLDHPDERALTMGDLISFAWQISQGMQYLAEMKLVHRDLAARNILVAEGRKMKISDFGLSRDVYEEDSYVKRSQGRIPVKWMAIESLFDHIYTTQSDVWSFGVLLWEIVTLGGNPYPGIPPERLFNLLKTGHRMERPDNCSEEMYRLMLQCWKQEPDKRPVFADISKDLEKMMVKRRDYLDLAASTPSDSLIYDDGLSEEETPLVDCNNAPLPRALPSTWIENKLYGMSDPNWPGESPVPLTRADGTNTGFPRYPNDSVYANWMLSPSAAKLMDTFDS
Sequence of Activin receptor type-2B (Homo sapiens) (Q13705 whole entry): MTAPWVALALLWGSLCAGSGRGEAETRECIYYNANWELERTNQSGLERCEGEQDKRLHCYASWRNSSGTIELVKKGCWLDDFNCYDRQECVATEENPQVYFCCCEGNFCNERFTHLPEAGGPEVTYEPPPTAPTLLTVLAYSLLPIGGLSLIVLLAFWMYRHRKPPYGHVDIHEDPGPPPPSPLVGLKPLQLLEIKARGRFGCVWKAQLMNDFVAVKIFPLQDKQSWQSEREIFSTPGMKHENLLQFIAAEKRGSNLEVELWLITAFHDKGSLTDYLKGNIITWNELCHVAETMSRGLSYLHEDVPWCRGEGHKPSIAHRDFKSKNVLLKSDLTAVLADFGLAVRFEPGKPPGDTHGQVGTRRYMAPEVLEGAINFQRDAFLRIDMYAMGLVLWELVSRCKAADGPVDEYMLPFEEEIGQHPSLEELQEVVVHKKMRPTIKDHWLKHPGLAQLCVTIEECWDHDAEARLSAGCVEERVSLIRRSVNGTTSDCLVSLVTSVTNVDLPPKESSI
Sequence of Homeodomain-interacting protein kinase 3 (Homo sapiens) (Q9H422 whole entry, looked up): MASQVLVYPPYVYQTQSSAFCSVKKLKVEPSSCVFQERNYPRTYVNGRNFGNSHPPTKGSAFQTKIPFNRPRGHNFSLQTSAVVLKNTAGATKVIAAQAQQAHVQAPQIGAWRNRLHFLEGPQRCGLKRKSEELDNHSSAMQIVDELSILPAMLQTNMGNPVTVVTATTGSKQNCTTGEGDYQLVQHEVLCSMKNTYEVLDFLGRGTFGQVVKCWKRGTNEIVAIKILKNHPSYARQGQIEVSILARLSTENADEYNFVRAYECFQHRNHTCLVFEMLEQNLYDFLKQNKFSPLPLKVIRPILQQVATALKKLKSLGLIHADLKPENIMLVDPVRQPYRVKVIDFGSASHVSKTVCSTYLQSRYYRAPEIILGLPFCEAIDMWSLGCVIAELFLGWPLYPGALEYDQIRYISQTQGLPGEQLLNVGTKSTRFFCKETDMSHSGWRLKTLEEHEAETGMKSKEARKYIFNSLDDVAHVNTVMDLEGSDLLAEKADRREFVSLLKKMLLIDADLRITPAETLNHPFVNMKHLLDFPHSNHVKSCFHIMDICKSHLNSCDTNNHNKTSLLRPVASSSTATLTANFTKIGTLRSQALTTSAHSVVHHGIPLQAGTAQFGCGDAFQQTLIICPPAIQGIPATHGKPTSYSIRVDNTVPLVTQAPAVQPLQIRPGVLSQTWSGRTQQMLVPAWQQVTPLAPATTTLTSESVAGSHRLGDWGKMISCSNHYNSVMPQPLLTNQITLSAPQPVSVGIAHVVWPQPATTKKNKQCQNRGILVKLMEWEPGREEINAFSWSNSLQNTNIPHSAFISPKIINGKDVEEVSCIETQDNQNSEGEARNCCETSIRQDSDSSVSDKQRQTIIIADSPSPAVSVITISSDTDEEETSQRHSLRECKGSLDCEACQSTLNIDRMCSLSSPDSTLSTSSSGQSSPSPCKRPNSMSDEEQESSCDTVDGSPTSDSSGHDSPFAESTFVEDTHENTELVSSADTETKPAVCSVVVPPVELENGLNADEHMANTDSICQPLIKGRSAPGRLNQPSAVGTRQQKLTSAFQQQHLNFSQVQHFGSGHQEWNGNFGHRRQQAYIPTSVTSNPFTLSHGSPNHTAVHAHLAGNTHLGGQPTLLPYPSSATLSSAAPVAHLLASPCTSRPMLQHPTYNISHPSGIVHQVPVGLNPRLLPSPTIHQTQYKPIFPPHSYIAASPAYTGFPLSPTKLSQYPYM
Sequence of Tyrosine-protein kinase Srms (Homo sapiens) (Q9H3Y6 whole entry): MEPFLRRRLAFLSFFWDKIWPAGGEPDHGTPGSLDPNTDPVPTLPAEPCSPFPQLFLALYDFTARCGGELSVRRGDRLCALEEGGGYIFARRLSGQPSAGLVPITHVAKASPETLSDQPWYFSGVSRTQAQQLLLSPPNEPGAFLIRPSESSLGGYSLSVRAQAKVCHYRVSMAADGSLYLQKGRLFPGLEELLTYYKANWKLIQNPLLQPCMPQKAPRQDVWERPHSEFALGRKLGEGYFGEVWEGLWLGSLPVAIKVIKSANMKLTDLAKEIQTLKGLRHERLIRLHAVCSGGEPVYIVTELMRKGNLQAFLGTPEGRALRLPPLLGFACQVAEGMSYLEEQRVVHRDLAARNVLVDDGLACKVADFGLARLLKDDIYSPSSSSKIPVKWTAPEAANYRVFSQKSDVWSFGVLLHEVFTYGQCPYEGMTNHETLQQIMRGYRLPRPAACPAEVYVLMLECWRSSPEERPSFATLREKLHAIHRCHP
Sequence of Serine/threonine-protein kinase pim-2 (Homo sapiens) (Q9P1W9 whole entry, looked up): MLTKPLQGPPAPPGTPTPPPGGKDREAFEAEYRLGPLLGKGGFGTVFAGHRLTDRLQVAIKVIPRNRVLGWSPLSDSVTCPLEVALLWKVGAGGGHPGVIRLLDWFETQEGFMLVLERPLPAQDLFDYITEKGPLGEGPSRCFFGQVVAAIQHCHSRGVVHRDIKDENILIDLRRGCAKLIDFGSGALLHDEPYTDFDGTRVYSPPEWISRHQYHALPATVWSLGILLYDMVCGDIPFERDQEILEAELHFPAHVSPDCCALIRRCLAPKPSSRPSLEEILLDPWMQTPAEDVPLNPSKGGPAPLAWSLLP

SMILES | inhibition [1] [%] | inhibition [2] [%] | inhibition [3] [%] | inhibition [4] [%] | inhibition [5] [%] | inhibition [6] [%] | inhibition [7] [%] | inhibition [8] [%] | inhibition [9] [%] | inhibition [10] [%] | inhibition [11] [%] | inhibition [12] [%] | inhibition [13] [%]
CN1CCN(c2ccc(-c3cnc4c(c3)N(Cc3cc(Cl)ccc3Cl)CCN4)cn2)CC1 | < 50 | < 50 | < 50 | < 50 | < 50 | < 50 | < 50 | < 50 | < 50 | < 50 | < 50 | < 50 | < 50
CN1CCN(c2ccc(-c3cnc4c(c3)N(Cc3cc(Cl)ccc3C(F)(F)F)CCN4)cn2)CC1 | < 50 | < 50 | < 50 | < 50 | < 50 | < 50 | < 50 | < 50 | < 50 | < 50 | < 50 | < 50 | < 50
COC1CCN(C(=O)c2ccc(-c3cnc4c(c3)N(Cc3cc(Cl)ccc3C(F)(F)F)CCN4)cc2)CC1 | < 50 |  | < 50 |  | < 50 | < 50 |  |  | < 50 |  | < 50 | < 50 | 73.8
O=C(c1ccc(-c2cnc3c(c2)N(Cc2cc(Cl)ccc2C(F)(F)F)CCN3)cc1)N1CCCCC1 | < 50 |  |  |  | < 50 | < 50 |  |  | < 50 |  | < 50 | < 50 | < 50
CC(=O)N1CCN(c2cc(-c3cnc4c(c3)N(Cc3cc(Cl)ccc3C(F)(F)F)CCN4)ccn2)CC1 | < 50 | < 50 | < 50 | < 50 | < 50 | < 50 | < 50 | < 50 | < 50 | 67 | 66 | < 50 | < 50
O=C(O)c1ccc(-c2cnc3c(c2)N(Cc2cc(Cl)ccc2C(F)(F)F)CCN3)cc1 | < 50 |  |  |  | < 50 | < 50 |  |  | < 50 |  | 85 | < 50 | 91.7
O=C(c1ccc(-c2cnc3c(c2)N(Cc2cc(Cl)ccc2C(F)(F)F)CCN3)cc1)N1CCC(N2CCCC2)CC1 | < 50 |  | < 50 |  | < 50 | < 50 |  |  | < 50 |  | 72.3 | < 50 | 92.4

The remaining lines, values ahead:

inhibition [1] [%] | inhibition [2] [%] | inhibition [3] [%] | inhibition [4] [%] | inhibition [5] [%] | inhibition [6] [%] | inhibition [7] [%] | inhibition [8] [%] | inhibition [9] [%] | inhibition [10] [%] | inhibition [11] [%] | inhibition [12] [%] | inhibition [13] [%] | SMILES
< 50 | < 50 | < 50 | < 50 | < 50 | 77 | < 50 | < 50 | < 50 | 75 | < 50 | < 50 | < 50 | FC(F)(F)c1ccc(Cl)cc1CN1CCNc2ncc(-c3ccnc(N4CCNCC4)c3)cc21
< 50 | < 50 | < 50 | < 50 | < 50 | < 50 | < 50 | < 50 | < 50 | 71 | < 50 | < 50 | < 50 | CN1CCN(c2ccc(-c3cnc4c(c3)N(Cc3c(F)ccc(F)c3Cl)CCN4)cn2)CC1
< 50 | < 50 | < 50 | < 50 | < 50 | < 50 | < 50 | < 50 | < 50 | < 50 | < 50 | < 50 | < 50 | CN1CCN(c2ccc(-c3cnc4c(c3)N(Cc3cc(F)ccc3F)CCN4)cn2)CC1
